Test results as given in ChEMBL document CHEMBL2375276, “Antibacterial oxazolidinone analogues having a N-hydroxyacetyl-substituted seven-membered [1,2,5]triazepane or [1,2,5]oxadiazepane C-ring unit” (Eur J Med Chem, 2013).
≈ marks a conversion by molar mass, not a printed value.

Key:
[1] = system: Moraxella catarrhalis; assay: Antibacterial activity against Moraxella catarrhalis SR26840 clinical isolate assessed as growth inhibition by CLSI broth microdilution method; type: functional
Outline: (§1)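 MIC by CLSI broth microdilution in cation-adjusted Mueller-Hinton broth; S. pneumoniae medium supplemented with 5% lysed horse blood.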

[2] = system: Enterococcus faecium; assay: Ratio of eperezolid MIC to compound MIC for Enterococcus faecium SR7940 clinical isolate; type: functional
[3] = biological target: T1, Cytochrome P450 1A2 (Homo sapiens, UniProt P05177); assay: Inhibition of human CYP1A2 assessed as ethoxyresorufin O-deethylation after 20 mins by fluorescence plate reader analysis; type: ADME
T1 sequence (P05177 whole entry): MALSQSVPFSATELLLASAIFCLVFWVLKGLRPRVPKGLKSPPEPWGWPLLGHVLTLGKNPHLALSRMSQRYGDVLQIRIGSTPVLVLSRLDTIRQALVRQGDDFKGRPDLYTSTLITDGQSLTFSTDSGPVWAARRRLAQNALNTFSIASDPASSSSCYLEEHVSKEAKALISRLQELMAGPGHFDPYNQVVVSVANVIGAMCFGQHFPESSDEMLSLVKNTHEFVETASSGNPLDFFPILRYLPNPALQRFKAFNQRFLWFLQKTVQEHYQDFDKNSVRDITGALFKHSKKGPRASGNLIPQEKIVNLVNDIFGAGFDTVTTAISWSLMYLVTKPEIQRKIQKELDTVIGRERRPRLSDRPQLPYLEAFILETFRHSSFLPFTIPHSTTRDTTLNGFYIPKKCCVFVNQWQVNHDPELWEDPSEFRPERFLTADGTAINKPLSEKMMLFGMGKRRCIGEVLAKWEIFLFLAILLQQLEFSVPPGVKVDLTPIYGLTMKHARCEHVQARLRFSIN
Outline: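 Human liver microsomes (0.2 mg protein/mL) with 1 mM NADPH in 50 mM HEPES pH 7.4, 10 mM MgCl2, 0.1 mM EDTA. After centrifugation, supernatant read on a fluorescence plate reader. Standard curve from authentic metabolite added to unincubated reaction mix.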

[4] = system: Staphylococcus aureus; assay: Ratio of linezolid MIC to compound MIC for Staphylococcus aureus Smith; type: functional
[5] = biological target: Cytochrome P450 3A4 (Homo sapiens, UniProt P08684); assay: Inhibition of human CYP3A4 assessed as terfenadine hydroxylation after 20 mins by LC/MS/MS analysis; type: ADME
Cytochrome P450 3A4, sequence (P08684 whole entry): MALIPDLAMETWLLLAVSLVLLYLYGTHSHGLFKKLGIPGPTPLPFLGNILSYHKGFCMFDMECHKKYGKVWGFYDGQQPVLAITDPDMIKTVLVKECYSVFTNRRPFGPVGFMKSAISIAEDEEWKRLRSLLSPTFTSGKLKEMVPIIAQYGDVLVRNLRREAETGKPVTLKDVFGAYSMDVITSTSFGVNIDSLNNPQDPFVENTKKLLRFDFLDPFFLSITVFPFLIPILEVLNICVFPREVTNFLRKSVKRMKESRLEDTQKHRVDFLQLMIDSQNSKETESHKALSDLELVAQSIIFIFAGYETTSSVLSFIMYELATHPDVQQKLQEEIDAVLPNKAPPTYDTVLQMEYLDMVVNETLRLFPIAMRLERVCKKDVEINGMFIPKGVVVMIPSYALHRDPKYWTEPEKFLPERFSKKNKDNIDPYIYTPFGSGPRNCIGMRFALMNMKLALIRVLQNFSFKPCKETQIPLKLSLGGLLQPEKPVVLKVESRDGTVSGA
Outline: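 Human liver microsomes (0.2 mg protein/mL) with 1 mM NADPH in 50 mM HEPES pH 7.4, 10 mM MgCl2, 0.1 mM EDTA. After centrifugation, supernatant metabolite measured by LC/MS/MS. Standard curve from authentic metabolite cocktail added to unincubated reaction mix.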

[6] = system: Staphylococcus aureus; assay: Ratio of linezolid ED50 to compound ED50 for methicillin-resistant Staphylococcus aureus SR3637 infected in iv dosed JCL/ICR mouse systemic infection model; type: functional
Outline: (§2)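 Five-week-old male JCL/ICR mice (20–25 g), five per group, infected intraperitoneally with 0.5 or 1.0 mL bacterial suspension (about 100 times the 50% lethal dose). Test and reference compounds given intravenously or orally 1 h after infection. Mortality followed over 7 days; ED50 with 95% confidence limits by the logit method.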

[7] = system: Staphylococcus aureus; assay: Antibacterial activity against Staphylococcus aureus SR20549 clinical isolate assessed as growth inhibition by CLSI broth microdilution method; type: functional; outline: as §1
[8] = system: Enterococcus faecalis; assay: Ratio of linezolid MIC to compound MIC for Enterococcus faecalis SR1004 clinical isolate; type: functional
[9] = system: Staphylococcus aureus; assay: Ratio of linezolid ED50 to compound ED50 for methicillin-resistant Staphylococcus aureus SR3637 infected in po dosed JCL/ICR mouse systemic infection model; type: functional; outline: as §2

SMILES	MIC [1]	Ratio [2]	IC50 [3]	Ratio [4]	IC50 [5]	Ratio ED50 [6]	MIC [7]	Ratio [8]	Ratio ED50 [9]
COC(=S)NC[C@H]1CN(c2ccc(N3CCNN(C(=O)CO)CC3)c(F)c2)C(=O)O1	2 µg/mL (≈ 4.53 µM)	4	> 20 µM	4	> 20 µM	3	0.25 µg/mL (≈ 0.566 µM)	4	2
COC(=S)NC[C@H]1CN(c2cc(F)c(N3CCNN(C(=O)CO)CC3)c(F)c2)C(=O)O1	1 µg/mL (≈ 2.18 µM)	4	> 20 µM	4	> 20 µM	–	0.25 µg/mL (≈ 0.544 µM)	4	–
